Results on eleven compounds are retold here after ChEMBL document CHEMBL1125562, “Antimitotic agents: ring analogues and derivatives of ethyl [(S)-5-amino-1,2-dihydro-2-methyl-3-phenylpyrido[3,4-b]pyrazin-7-yl]carbamate” (J Med Chem, 1992).

In assay [1] the test system is L1210. Nature of the assay: Concentration that causes a mitotic index (number of cells in mitosis divided by total cells) of 0.5 for cultured lymphoid leukemia L1210 cells during an exposure period of 12 h. The class given is functional, Mus musculus. Summed up: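 Mouse lymphoid leukemia L1210 cells in culture, exposed to agent for 12 h. Mitotic index is cells in mitosis over total cells. Value is the nanomolar concentration giving an index of 0.5.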

For assay [2], the system named is Mus musculus. Nature of the assay: Compound was evaluated in vivo for antileukemic activity by calculating Percent increase in life span at dose of 30 mg/kg. In kind it is functional. Summed up: (§1)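 NCI protocols. CD2F1 mice were implanted ip with 10⁶ lymphocytic leukemia P388 cells 24 h before treatment. Drug was given ip daily on days 1–5, or as a single day-1 dose where footnoted. The read-out was percent increase in lifespan.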

The subject of assay [3] is L1210. The assay is described as follows: Concentration that inhibits proliferation of cultured lymphoid leukemia L1210 cells to 50% control growth during 48 h. The conditions noted are these: Mus musculus, L1210, 48 h. The class given is functional, cell-based. An outline of the steps:
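L1210 lymphoid leukemia cells in culture, exposed to agent for 48 h. Proliferation is measured against untreated control growth. Value is the nanomolar concentration holding growth to 50% of control.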

For assay [4], the system named is Mus musculus. Nature of the assay: Compound was evaluated in vivo for antileukemic activity by calculating Percent increase in life span at dose of 75 mg/kg. The class given is functional. An outline of the steps: as §1
Assay [5] relates to Mus musculus. The assay is described as follows: Compound was evaluated in vivo for antileukemic activity by calculating Percent increase in life span at dose of 24 mg/kg. The class given is functional. An outline of the steps: as §1
Assay [6] concerns Mus musculus. Nature of the assay: Compound was evaluated in vivo for antileukemic activity by calculating Percent increase in life span at dose of 8 mg/kg. In kind it is functional. An outline of the steps: as §1
Assay [7] relates to Mus musculus. Nature of the assay: Compound was evaluated in vivo for antileukemic activity by calculating Percent increase in life span at dose of 200 mg/kg. In kind it is functional. Summed up: as §1
Assay [8] has as its system Mus musculus. Nature of the assay: Compound was evaluated in vivo for antileukemic activity by calculating Percent increase in life span at dose of 70 mg/kg. The class given is functional. Summed up:
as §1

In assay [9] the test system is Mus musculus. Nature of the assay: Compound was evaluated in vivo for antileukemic activity by calculating Percent increase in life span at dose of 1 mg/kg. The class given is functional. Summed up:
as §1

In assay [10] the test system is Mus musculus. The assay is described as follows: Compound was evaluated in vivo for antileukemic activity by calculating Percent increase in life span at dose of 0.5 mg/kg. The class given is functional. Summed up:
as §1

Assay [11] relates to Mus musculus. The assay is described as follows: Compound was evaluated in vivo for antileukemic activity by calculating Percent increase in life span at dose of 2 mg/kg. The class given is functional. An outline of the steps: as §1

For orientation: ILS means the gain in survival time of treated over control animals, in per cent. For orientation: IC50 means the concentration that gives 50% inhibition. A lower IC50 goes with greater potency in that assay.

With `CCOC(=O)Nc1cc2c(c(N)n1)N=C(c1ccccc1)[C@@H](C)N2`, the MI0.5 in assay [1] was 27 nM. Besides, the ILS at 30 mg/kg in [2] is 88%.

The compound `CCOC(=O)Nc1cc2c(c(O)n1)N=C(c1ccccc1)C(C)N2` (stereo not given) yielded an MI0.5 in assay [1] of 1800 nM. In addition, it took 4400 nM to reach half-maximal inhibition in assay [3] (IC50).

In assay [1], `CCOC(=O)Nc1cc(N)c2c(n1)NC(C)C(c1ccccc1)=N2` (stereo not given) registered an MI0.5 of 6700 nM. Moreover, the ILS at 75 mg/kg in [4] is 0%. In assay [3], it took 3900 nM to reach half-maximal inhibition (IC50).

Turning to `CCOC(=O)Nc1cc2c(cn1)N=C(c1ccccc1)C(C)N2` (stereo not given), in assay [1], the MI0.5 is 21 nM. For the same compound, the ILS at 24 mg/kg in assay [5] was 90%. Moreover, 17 nM corresponded to half-maximal inhibition in assay [3] (IC50).

`CCOC(=O)Nc1cc2c(c(N)n1)N=C(c1ccccc1)CCN2`: the ILS at 8 mg/kg in assay [6] was 35%. Moreover, the IC50 in assay [3] is 3.7 nM.

Regarding `COC(=O)Nc1nc(N)c2c(n1)NC(C)C(c1ccccc1)=N2` (stereo not given), the MI0.5 in [1] came to 3000 nM. Also, the ILS at 200 mg/kg in assay [7] is 0%. The same compound had an IC50 in [3] of 1700 nM.

In assay [1], `CCOC(=O)Nc1cc2c(cn1)NC(c1ccccc1)C(C)N2` (stereo not given) yielded an MI0.5 of 161 nM. The ILS at 70 mg/kg in [8] is 65%. Moreover, in assay [3], 81 nM corresponded to half-maximal inhibition (IC50).

Regarding `CCOC(=O)Nc1cc2c(c(N)n1)N=C(c1ccccc1)C(C)N2` (racemic), the MI0.5 in assay [1] came to 0.58 nM. The ILS at 1 mg/kg in assay [9] was 71%.

For the compound `COc1cc2c(c(OC)c1OC)-c1ccc(OC)c(=O)cc1[C@@H](NC(C)=O)CC2` [COLCHICINE], the MI0.5 in assay [1] came out at 21 nM.

In assay [1], `CCOC(=O)Nc1cc2c(c(N)n1)N=C(c1ccccc1)[C@H](C)N2` [MIVOBULIN] displayed an MI0.5 of 0.14 nM. Besides, the ILS at 0.5 mg/kg in assay [10] is 64%.

As to `CC[C@]1(O)C[C@H]2CN(CCc3c([nH]c4ccccc34)[C@@](C(=O)OC)(c3cc4c(cc3OC)N(C=O)[C@H]3[C@@](O)(C(=O)OC)[C@H](OC(C)=O)[C@]5(CC)C=CCN6CC[C@]43[C@@H]65)C2)C1` [VINCRISTINE], the MI0.5 in assay [1] came out at 11 nM. In addition, the ILS at 2 mg/kg in assay [11] was 85%.
